Only some compounds are listed: those with a hit (about 4.9% of all), similar ones and a draw of the others.
NPY Y2 blocker: blocks the human neuropeptide Y Y2 receptor; P49146; NPY-Y2 expressing cells, antagonist mode; inhibition, % at 2.7 µM; 140,000 tested, 0.99% active; AID 793; in the data active = inhibition above about 17%;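 also: 0% = vehicle with agonist challenge and 100% = reference antagonist with challenge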
NPY-Y1 antag: antagonists of human neuropeptide Y receptor Y1; HEK293-CNG Y1 cells, membrane potential fluorescence; NPY at EC95, then isoproterenol; inhibition, % at 3.6 µM; 200,000 tested, 1% active; AID 1040;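 active = inhibition above the campaign mean inhibition of all tested compounds plus 3 SD, cut at about 20% in these data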;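 also: 0% = DMSO wells given NPY plus isoproterenol and 100% = isoproterenol alone without NPY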
Target sequence (P25929 whole entry, looked up): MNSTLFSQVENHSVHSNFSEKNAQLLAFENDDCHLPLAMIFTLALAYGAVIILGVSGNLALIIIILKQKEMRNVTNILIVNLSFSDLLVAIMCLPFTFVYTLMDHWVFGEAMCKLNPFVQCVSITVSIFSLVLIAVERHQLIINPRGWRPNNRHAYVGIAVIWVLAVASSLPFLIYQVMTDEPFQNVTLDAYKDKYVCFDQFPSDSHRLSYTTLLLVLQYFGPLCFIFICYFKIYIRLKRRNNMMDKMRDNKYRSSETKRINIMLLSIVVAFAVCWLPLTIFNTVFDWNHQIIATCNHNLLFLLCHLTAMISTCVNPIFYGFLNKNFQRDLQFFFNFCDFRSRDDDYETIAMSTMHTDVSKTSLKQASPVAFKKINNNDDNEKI
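Material: HEK293 cells co-expressing NPY Y1 receptor and cyclic-nucleotide gated channel. Timing: compound incubation 1 h at room temperature, readout 45 min post-stimulation. Signal: fluorescence, membrane potential probe.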
NPY1 pot ag: human NPY-Y1 potentiation or agonism, primary screen; P25929; NPY-Y1 expressing cells, potentiator/agonist activation; activation, % at 3.6 µM; 220,000 tested, 0.37% active; AID 1304; in the data active = activation above about 33%, passing the limit was not always enough;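 also: cells stimulated with NPY at EC10 then isoproterenol at EC100; 0% = low agonist plus stimulus and 100% = saturating agonist plus stimulus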
NPY2 pot ag: potentiators or agonists of human neuropeptide Y receptor Y2. P49146. cells expressing NPY-Y2, potentiator/agonist read-out. AID 1359. 220,000 tested, 0.45% active. activation, % at 3.6 µM; in the data active = activation above about 27%;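 also: cells stimulated with NPY near EC25 plus isoproterenol at EC100; 0% = vehicle plus submaximal agonist and 100% = vehicle plus saturating agonist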
RAM inhibit: blocks the yeast RAM network; S. cerevisiae dse1pr::URA3 reporter, 5-FOA growth OD615, 2 d; analog-sensitive cbk1-as2 kinase mutant strain; inhibition, % at 50 µM; 190,000 tested, 1.8% active; AID 868;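 active = inhibition above a set limit, 3 SD over mean compound inhibition, cut at about 8.4% in these data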;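 also: 0% = DMSO-only wells with no growth and 100% = 10 µM 1-NA-PP1 full growth; inhibition rescues growth on 5-FOA so higher OD means more RAM inhibition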
WT yeast gro inh: growth inhibition of WT yeast, mitochondrial fusion screen; inhibition, % at 10 µM; 190,000 tested, 2.1% active; mitochondrial fusion phenotypic screen, WT strain; in the data active = inhibition above about 58%; tested in S. cerevisiae
NPY-Y1 confirm: confirmation of human NPY-Y1 receptor potentiators or agonists; shares compounds with NPY1 pot ag; cell-based NPY-Y1 potentiator/agonist assay; activation, % at 3.6 µM; 280 tested, 20% active; in the data active = activation above about 45%;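 also: cells challenged with NPY at its EC10 plus isoproterenol stimulus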
NPY-Y2 counter: potentiates or activates NPY-Y2, counter-screen for NPY-Y1 hits | shares compounds with NPY1 pot ag | HEK293-CNG cells, membrane-potential fluorescence (FLIPR), 1536-well | activation, % at 3.6 µM | 280 tested, 20% active; in the data active = activation above about 33%
NPY-Y1 agonist: counter-screen for NPY-Y1 potentiators: agonists of human NPY-Y1. activation, % at 3.6 µM. shares compounds with NPY1 pot ag. 280 tested, 50% active. HEK293 Y1-CNGC, membrane potential fluorescence, agonist mode;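 active = percent activation above the mean of DMSO-only control wells plus 3 SD of those wells, cut at about 18% in these data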;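 also: cells challenged with isoproterenol plus Ro 20-1724 with no NPY in test wells; Y1 agonism lowers isoproterenol-driven cAMP and reduces probe fluorescence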
NPY-Y2 ag: human NPY-Y2 agonism as NPY-Y1 counter-screen; 280 tested, 67% active; HEK293 Y2-CNGC, membrane potential fluorescence, agonist mode; activation, % at 3.6 µM; shares compounds with NPY1 pot ag;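 active = activation above the solvent-only control wells' mean plus 3 SD, cut at about 11% in these data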;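 also: 0% = DMSO with isoproterenol and 100% = 40 nM NPY maximal response; agonism lowers cAMP so well fluorescence drops in active wells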
CNGC inh 2: blocks cyclic nucleotide gated channel in NPY-Y1 counter-screen; shares compounds with NPY1 pot ag; HEK293-CNG parental, isoproterenol cAMP, membrane potential fluorescence; inhibition, % at 3.6 µM; 280 tested, 42% active; AID 1704;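 active = inhibition above the mean of stimulated solvent-only control wells plus 3 SD, cut at about 22% in these data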;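 also: 0% = isoproterenol-stimulated DMSO wells and 100% = unstimulated DMSO wells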
* marks the source's active call; other numbers are inactive results; x = no result shown.

SMILES | NPY Y2 blocker | NPY-Y1 antag | NPY1 pot ag | NPY2 pot ag | RAM inhibit | WT yeast gro inh | NPY-Y1 confirm | NPY-Y2 counter | NPY-Y1 agonist | NPY-Y2 ag | CNGC inh 2
Cc1cc(Cl)ccc1OCC(=O)Nc1nc(-c2cccnc2)cs1 | x | x | -24 | -21 | x | x | x | x | x | x | x
CCOC(=O)c1cc(C)n(-c2ccc(OC)c(OC)c2)c1C | 3 | 3 | -9 | 2 | 0 | 8 | x | x | x | x | x
CCOc1ccc(Nc2nc(Nc3ccc(O)cc3)nc(C)c2[N+](=O)[O-])cc1 | x | -9 | 40* | 25 | 3 | -3 | 27 | 23 | 5 | 16* | 20
C=CCc1ccc(O)c(-c2cc(CC=C)ccc2O)c1 | x | -8 | 33* | 15 | -2 | 74* | 22 | 11 | 12 | 16* | 21
O=C(N/N=C/c1ccccc1)c1ccc(N2CCOCC2)c([N+](=O)[O-])c1 | 3 | 7 | 0 | -4 | 3 | -14 | x | x | x | x | x
COc1cccc(NC(=O)c2ccc(NCCCN3CC(C)CC(C)C3)c([N+](=O)[O-])c2)c1 (configuration not stated) | x | -1 | 38* | 16 | -1 | 30 | 43 | 26 | 16 | 14* | 31*
CCc1ccc(NC(=O)C(C)OC(=O)c2ccc(NS(=O)(=O)c3ccc(C)c([N+](=O)[O-])c3)cc2)cc1 (configuration not stated) | -3 | -12 | 42* | 19 | 4 | -4 | 24 | 10 | 16 | 12* | 23*
CC(C)Cn1nnc2c(=O)oc3ccccc3c21 | 0 | 1 | 60* | 14 | 3 | 7 | 38 | 24 | 25* | 23* | 22*
CC(C)(C)N=C1NN=C(c2ccc(Cl)cc2)CS1 | x | x | 1 | -13 | x | x | x | x | x | x | x
Cc1ccc2[nH]c(=O)c(C(c3nnnn3C3CCCC3)N(Cc3cccnc3)Cc3ccco3)cc2c1 (configuration not stated) | 4 | -12 | -2 | -7 | 2 | -4 | x | x | x | x | x
CCn1ccnc1CN1CCc2c([nH]c3ccccc23)C1C(C)(C)C (configuration not stated) | x | -5 | 34* | 15 | 0 | 57 | 16 | 11 | 7 | 22* | 11
Cc1cc(C)cc(C(=O)NC(=S)Nc2ccc(Cc3ccncc3)cc2)c1 | 10 | 8 | -36 | -14 | 3 | 30 | x | x | x | x | x
C/C(=N\Nc1ccc(C(=O)c2c(C)cc3ccccn23)cc1[N+](=O)[O-])c1ccc(O)cc1 | x | x | 62* | 9 | x | x | 9 | 10 | 6 | 12* | 4
O=C(N/N=C/c1c[nH]c2ccccc12)c1cc(-c2ccc3ccccc3c2)n[nH]1 | 0 | 0 | -9 | 4 | 1 | -5 | x | x | x | x | x
O=C(NC1=NN(c2ccccc2)CC1)Nc1ccccc1F | x | x | 23 | 28 | x | x | x | x | x | x | x
CCOC(=O)c1ccc(NC(=S)N2CCC(O)CC2)cc1 | 5 | -5 | -4 | -3 | 0 | -17 | x | x | x | x | x
O=[N+]([O-])c1cc(S(=O)(=O)Nc2cccc(Cl)c2)ccc1N/N=C/c1ccc(N2CCOCC2)cc1 | x | x | 66* | -6 | x | x | 53* | 61* | 44* | 61* | 47*
COc1ccc(Br)c(C(=O)NCCC(C)C)c1 | 2 | 5 | -10 | 6 | 0 | 5 | x | x | x | x | x
Cn1c(SCc2cccnc2)nc2c(c1=O)SCC2 | x | -1 | -1 | -11 | 0 | -3 | x | x | x | x | x
CCC(C)[C@H](NC(=O)Nc1cccc(OC)c1)C(=O)OC (some centres not stated) | 3 | -2 | 2 | -2 | -1 | -11 | x | x | x | x | x
CC1N(C)c2cc(NC(=O)c3ccco3)c(P(=O)(Nc3ccc([N+](=O)[O-])cc3)N3CCOCC3)cc2C1(C)C (configuration not stated) | x | -9 | 37* | 22 | 1 | 11 | 37 | 25 | 17 | 29* | 24*
